Test: Toxicity liver stage against HepG2, at 10uM
Format: cell-based
Set-up: test concentration 10 uM, cell line HepG2-A16-CD81EGFP
Conditions: human, HepG2-A16-CD81EGFP cells; read-out: INHIBITION
Method in brief: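 Uninfected HepG2-A16-CD81EGFP cells, 3 × 10^3 per well, 1536-well, plated on prespotted compound at 10 μM final, parasite-free screening media added to match infected plates; puromycin 10 μM positive, DMSO 0.5% negative; run in parallel with 48 h PbLuc assay at 37 °C, 5% CO2; viability by CellTiter-Glo luminescence, normalized to controls.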

Row | SMILES | cytotoxicity at 10 µM [%]
1 | CC(=O)N(C)Cc1ccccc1NC(=O)c1cnn(C)c1C | 2.31
2 | COC(=O)c1cccc2nc([C@H]3CCN(C4CCN(C)CC4)C3)oc12 | -3.54
3 | CC(C)(C)CNC1(Cc2cc(C(C)(C)O)on2)COC1 | -6.11
4 | CNC(=O)[C@@H](C1CCCCC1)N1CCC[C@H]1C(=O)NC1CC1 | 5.56
5 | CNC(=O)c1ccccc1-c1ccc(S(C)(=O)=O)cc1 | -2.07
6 | CCOC(=O)CNC(=O)C1OC(c2ccccc2)=NN1C(C)=O (stereo unspecified) | 0.53
7 | Cc1c(-c2ccccc2)nc2c(c(C)c(C)n2CCN(C)C)c1N | 24.6
8 | COc1ccccc1CNc1c(N2CCN(C(C)=O)CC2)c(=O)c1=O | -0.707
9 | COCCNC(=O)c1cc(-c2ccc3c(c2)CCO3)n[nH]1 | 0.843
10 | O=C1CCCC2(CCN(C(=O)c3cnccn3)CC2)N1 | -12.9
11 | O=C(NC1CCCC1)c1n[nH]c2c1CNCC2 | 0.582
12 | CC(=O)N1CCCc2sc(C(=O)NC3CC3)nc21 | -132
13 | Cc1cc(C(=O)N2CCC3(CC2)C(=O)NCCN3CC(C)C)c(C)o1 | 9.61
14 | CS(=O)(=O)N[C@H]1COC[C@@H]2CN(Cc3ccco3)C[C@@H]21 | 9.12
15 | O=C(NCC1CC1)C1CN(Cc2cccs2)Cc2ccnn2C1 (stereo unspecified) | -3.94
16 | O=C(O)c1nc(SCc2ccc(F)cc2)ncc1Br | -3.11
17 | CC(C)n1[nH]c(=O)c2c1NC(=O)CC2c1ccncc1 (stereo unspecified) | -4.66
18 | O=C(Cn1nc2c(cc1=O)CCCC2)N[C@@H](C(=O)O)c1ccccc1 | 5.76
19 | CC(=O)c1cccc(NC(=O)COc2c(C)n(C)ccc2=O)c1 | 2.45
20 | O=C(CSC1=NS(=O)(=O)c2cc(F)ccc2N1)c1ccc(Cl)cc1 | 10.3
21 | CS(=O)(=O)N1Cc2nccn2CC(Cn2ncccc2=O)C1 (stereo unspecified) | -2.04
22 | Cc1csc([C@@H]2C[C@@H]3CCN(C(=O)c4ccnnc4)C[C@H]3O2)n1 | 4.49
23 | CCn1cc(Cn2cc(Cl)c(N)n2)c(C)n1 | -6.56

Row | SMILES | cytotoxicity at 10 µM [%]
24 | Cn1cc(Br)c(C(=O)NCCCn2cc(Cl)cn2)n1 | -1.49
25 | COCc1nc(N(C)C)ncc1C(=O)Nc1ccc(Cl)cc1 | 0.474
26 | Cc1noc(C)c1-c1nc(C2CCCN(CCC(N)=O)C2)ccc1CO (stereo unspecified) | -2.66
27 | CCS(=O)(=O)N1C[C@@H](O)[C@H](Oc2cccc(F)c2)C1 | -3.65
28 | CS(=O)(=O)N1C[C@@H](O)[C@H](N2CCN(c3ccccc3)CC2)C1 | 20.3
29 | CC(=O)N1CCC(C(=O)N2CCCC(Cc3cccc(C)n3)C2)CC1 (stereo unspecified) | -18.6
30 | Cc1ccc(=O)n(CC2(O)CCN(Cc3c(F)cccc3F)CC2)n1 | -17.6
31 | CCOCCSc1nnc(Cc2ccccc2F)o1 | 8.45
32 | Cc1cncc(NCc2ccccc2N2CCOCC2)c1 | 6.02
33 | COc1ccc(NC(=O)c2cccc(OC)c2OC)cc1 | 18.5
34 | Cc1ccc(OCCN(C)S(=O)(=O)N2CCOCC2)cc1 | 0.651
35 | COc1cccc(COCC(=O)NC2CCN(CC(N)=O)CC2)c1 | -8.47
36 | CNC(=O)C1CCCCN1C(=O)c1csc(-c2ccc(C)o2)n1 (stereo unspecified) | 7.55
37 | Cc1ccc(F)c2c1N(C(=O)Cc1c(C)nn(C)c1C)CCC2 | 12.7
38 | CNC(=O)Cc1noc(-c2cc3c(s2)CCC(C)C3)n1 (stereo unspecified) | 4.75
39 | O=C(NC1CCS(=O)(=O)C1)c1ccccc1SCc1cscn1 (stereo unspecified) | -1.53
40 | CCC(CNC(=O)CCn1cncn1)N1CCc2ccccc2C1 (stereo unspecified) | -137
41 | CC1CN(C(=O)Nc2cc(C(F)(F)F)c[nH]c2=O)CC(C)(C)O1 (stereo unspecified) | 8.96
42 | CCc1ccc(S(=O)(=O)N2CCCn3ncnc32)s1 | -0.908
43 | COc1ccc2c(c1)CCCC2CC(=O)O (stereo unspecified) | -2.74
44 | O=C(c1ccc(CN2CC(n3cccn3)C2)cc1)N1CCCC1 | 9.56
45 | CCc1nc2n(n1)CC(NCCc1cccs1)CC2 (stereo unspecified) | -13
46 | Cn1ccnc1CN1CCN(c2ncnc3ccsc23)CC1 | -7.95

Row | SMILES | cytotoxicity at 10 µM [%]
47 | CN(Cc1cnn(C)c1)C(=O)Cc1ccc2c(c1)OCCO2 | 2.45
48 | CC1CCCN(Cc2ccc(CNC(=O)NCc3ccon3)cc2)C1 (stereo unspecified) | -10
49 | Cn1cnc(S(=O)(=O)Nc2cc(C(N)=O)ccc2Cl)c1 | 3.86
50 | COC(=O)N1CCC(Nc2ccc(Cl)c(C#N)n2)C1 (stereo unspecified) | -3.44
51 | CNC(=O)CN1CCC(NC2CSCCc3ccccc32)CC1 (stereo unspecified) | -4.28
52 | COc1cc(C2(C(=O)NCCn3ccnc3)CCCC2)ccc1C | 8
53 | O=C(CCNC(=O)c1sccc1-c1ccccc1)NC1CCS(=O)(=O)C1 (stereo unspecified) | 1.9
54 | CCN(CC(=O)NC)S(=O)(=O)N1CCCCC1 | 1.29
55 | CC(=O)NCCNC(=O)c1cccc(Cn2nc(C)cc2C)c1 | -10.3
56 | CC(C)c1nn(C)c(N2CCOCC2)c1CNCc1nncn1C | 5.59
57 | CC(C)n1cc(S(=O)(=O)NCCc2nnc3ccccn23)cn1 | 7.07
58 | Cn1cnnc1CNC(=O)C1CCCN(Cc2cccc(F)c2)C1 (stereo unspecified) | 5.49
59 | Cc1ccc(CCNC(=O)NCCCC(N)=O)c(C)c1 | 5.71
60 | CCC(Nc1nnnn1-c1ccccc1)C(=O)Nc1ccccc1C (stereo unspecified) | -13.1
61 | CC(c1nnc(-c2cccs2)o1)N1CCc2cncnc2C1 (stereo unspecified) | 6.37
62 | CC(C)(C)CCN1CCN(c2snc(Cl)c2C#N)CC1 | 38.1
63 | Nc1cc2c(nn1)CCN(C(=O)c1cccnc1Oc1ccccc1)C2 | -11.6
64 | CCc1cc(CNC(=O)N2Cc3ccccc3N(C)CC2C)on1 (stereo unspecified) | 4.38
65 | CCNC(=O)CN1CCCN(C(=O)C2CCCc3[nH]ncc32)CC1 (stereo unspecified) | 4
66 | CCCC(C)C(=O)NCc1cn2cc(Br)ccc2n1 (stereo unspecified) | -6.6
67 | N#Cc1cccc(C(=O)NC2CCc3c(ccc(=O)n3CC3CC3)C2)c1 (stereo unspecified) | 0.908
68 | C[C@H]1C[C@H]2CN(C(=O)CCc3ccccc3)CC[C@H]2O1 | -75.6
69 | CCC(CO)N(Cc1cccc(O)c1)Cc1ccccc1C (stereo unspecified) | -8.22

Row | SMILES | cytotoxicity at 10 µM [%]
70 | O=C1[C@@H]2C[C@H](O)CCN2C(=O)CN1CCSc1ccccn1 | -2.96
71 | CCOCc1nc2c(c(N3CC=CC3)n1)CCN(Cc1ccco1)CC2 | -3.81
72 | COc1cnc(N2C[C@@H](CN3CCOCC3)C[C@H](CO)C2)nc1 | -6.16
73 | CN(C)CC1(O)CCCN(c2noc(-c3ccccc3)n2)CC1 (stereo unspecified) | 0.0264
74 | Cc1nnsc1C(=O)N1CCCC(c2nccn2Cc2cscn2)C1 (stereo unspecified) | 2.62
75 | O=C1CC[C@H]2CN(c3ncc(F)cn3)CC[C@H]2N1CCc1ccccn1 | 4.83
76 | O=C(c1cccc(C2CCNC2)c1)N1CCC(c2ccncc2)CC1 (stereo unspecified) | -1.12
77 | CCN(CC)C(=O)Cn1cc(-c2nc(-c3ccccc3C)no2)nn1 | -2.46
78 | CC(C)(CNC(=O)c1ccco1)CNC(=O)c1ccco1 | -3.97
79 | Cc1nnc(SCC(=O)NCC(c2ccccc2Cl)N(C)C)s1 (stereo unspecified) | 2.67
80 | O=C(COc1cccc(Cl)c1)N1CCOCC(O)(CN2CCCC2)C1 (stereo unspecified) | -4.68
81 | COc1nccnc1-c1cccc(-c2ccn(CC3COCCO3)n2)c1 (stereo unspecified) | -3.65
82 | Cc1nc(C(=O)N2CCC(c3nnc(Cn4ccnc4)n3C)CC2)cs1 | -127
83 | CN(C)S(=O)(=O)N1CCCCC1CCc1ccc(O)cc1 (stereo unspecified) | 4.32
84 | Cc1ccc(CN2C[C@@H](C(=O)O)[C@H](c3ccccn3)C2)o1 | -3.88
85 | CC(=O)c1cn(CC(=O)N2CCCC(O)(CO)C2)c2ccccc12 (stereo unspecified) | -4.87
86 | NC1CCCc2c1cnn2-c1cc(F)cc(F)c1 (stereo unspecified) | 6.54
87 | O=C(NCCc1cccnc1)c1cn(CCN2CCNCC2)nn1 | -7.82
88 | Cc1nc(C)c(CC(=O)N2C[C@@H](C(=O)O)[C@H](c3ccncc3)C2)s1 | -127
89 | CCN1CCCC1CNC(=O)c1cc(COc2cccc(F)c2)[nH]n1 (stereo unspecified) | -5.96
90 | COc1cccc([C@@H]2CCN(Cc3ccc4ccccc4n3)C[C@H]2O)c1 | -16.5
91 | Cc1ccccc1CSc1nc(N)cc(N2CCOC(C(N)=O)C2)n1 (stereo unspecified) | 5.27
92 | Cc1oc(C(=O)O)cc1S(=O)(=O)Nc1ccc(Br)cc1Cl | -5.09

Row | SMILES | cytotoxicity at 10 µM [%]
93 | CC(=O)N1CCN(C(=O)Nc2cnc3c(cnn3C(C)C)c2)CC1 | -0.192
94 | O=C(c1cc2c(s1)CCC2)N1CCCC1Cn1cccn1 (stereo unspecified) | -3.12
95 | CC(C)c1nc(C2CCCN(C(=O)CCCn3ccnc3)C2)no1 (stereo unspecified) | -17.2
96 | O=C(CCc1ccccc1)N1CC(n2cncn2)C1 | -15.7
97 | CN(C)c1cc(CNC(=O)c2ccccc2S(C)(=O)=O)ccn1 | -10.7
98 | CS(=O)(=O)c1cccc(C(N)c2ccccc2)c1 (stereo unspecified) | -19.3
99 | Cc1csc(N2CCN(C(=O)NCCNc3ncccn3)CC2)n1 | -18.8
100 | CCOCC(O)CN1CCN(C(=O)C2CCCC2)CC1 (stereo unspecified) | -13
101 | Cc1ccc(N2CCCC(NCc3cccs3)C2)nn1 (stereo unspecified) | -33
102 | Cc1ccc(N2CCCC(NCc3ccc4c(c3)OCCO4)C2)nn1 (stereo unspecified) | -20.1
103 | C=C1c2ccccc2C(=O)N1CCC(=O)N1CCNC(=O)C1 | -4.12
104 | CC1CN(c2ccc(CNC(=O)c3ccn(C)c(=O)c3)cn2)CCO1 (stereo unspecified) | 2.82
105 | CC(C)n1ccnc1CN1CCCN(C(=O)COC2CCCC2)CC1 | -0.602
106 | O=c1n(CCSCc2ccccc2F)nc2ccccn12 | 0.168
107 | CNC(=O)[C@@H](C1CC1)N1CCC[C@H]1C(=O)NCC(C)C | -2.45
108 | O=C(Nc1ccccc1F)C1=NOC2(CCNCC2)C1 | 2.93
109 | CO[C@H]1CCN(S(=O)(=O)N(C)C)[C@@H]2CN(Cc3cccnc3)C[C@H]12 | 11.9
110 | Cc1ncsc1CN1C[C@H](OCc2ccncc2)[C@H]2OCCC[C@H]21 | -139
111 | Cc1oc(C(C)C)cc1C(=O)N1C[C@@H]2CC[C@H]1CN(S(=O)(=O)N(C)C)C2 | -127
